# Measurements pooled from the literature.
# Each line is one published result; the experiments were not run side by side.
# Target: Membrane-associated tyrosine- and threonine-specific cdc2-inhibitory kinase (PKMYT1, Homo sapiens, UniProt Q99640)
# One construct used (Q99640 1-499): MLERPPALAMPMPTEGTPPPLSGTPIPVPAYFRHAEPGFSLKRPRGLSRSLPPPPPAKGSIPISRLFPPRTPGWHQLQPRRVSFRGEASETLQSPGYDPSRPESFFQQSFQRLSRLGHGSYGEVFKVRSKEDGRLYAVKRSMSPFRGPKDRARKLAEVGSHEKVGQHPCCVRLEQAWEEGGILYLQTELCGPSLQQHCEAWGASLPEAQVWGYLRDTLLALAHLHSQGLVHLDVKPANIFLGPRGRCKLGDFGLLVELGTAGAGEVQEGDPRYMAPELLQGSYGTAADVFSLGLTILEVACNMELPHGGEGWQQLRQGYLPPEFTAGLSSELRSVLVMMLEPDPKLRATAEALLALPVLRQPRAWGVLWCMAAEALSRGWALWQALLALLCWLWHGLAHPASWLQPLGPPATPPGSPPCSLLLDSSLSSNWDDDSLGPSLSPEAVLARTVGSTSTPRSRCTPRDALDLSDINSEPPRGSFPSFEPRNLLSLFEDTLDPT
SMILES,observed,method,tested at,remaining binding [%]
Nc1ncc2c(n1)-c1c([nH]c3ccc(C#CC4CC4)cc13)CCCC2,binding,competition with immobilised ligand,1 µM,98
O=C(c1ccc(Nc2ncc(Cl)c(-c3cc4ccccc4s3)n2)cc1)N1CCC(N2CCCC2)CC1,binding,competition with immobilised ligand,1 µM,87
O=C(Nc1cccnn1)N1CC(C/C=C/c2cncc(Oc3ccc(C(F)(F)F)cn3)n2)C1,cell-free assay,competition with immobilised ligand,1 µM,100
Cc1cnc(Nc2ccc(C(=O)N3CCC(N4CCCC4)CC3)cc2)nc1-c1cc2ccccc2s1,binding,competition with immobilised ligand,1 µM,80
CN(c1nccc(-c2cnn3ncccc23)n1)C1CC1,binding,,1 µM,88
c1cncc(-c2cccc(Nc3nccc(NC4CCCCC4)n3)c2)c1,binding,competition with immobilised ligand,10 µM,96
O=C1CCc2cc(Nc3cc(OC4CCOCC4)c([N+](=O)[O-])cc3Cl)ccc2N1,cell-free assay,competition with immobilised ligand,1 µM,79
CN(C)c1nccc(-c2cnc3ncccn23)n1,binding,,1 µM,88
COc1cc(-c2cn(C3CCc4c(F)cccc4N(CC(F)(F)F)C3=O)nn2)ccc1-n1cnc(C)c1 (centres unmarked),cell-free assay,competition with immobilised ligand,1 µM,100
N[C@@H]1CCN(c2nccc(-c3cnn4ncccc34)n2)C1,binding,,1 µM,100
O=C(NCCCN1CCOCC1)c1ccc(Nc2ncc(Cl)c(-c3ccc(Cl)s3)n2)cc1,binding,competition with immobilised ligand,1 µM,100
CN(CCCC(F)(F)F)c1nccc(-c2cnn3ncccc23)n1,binding,,1 µM,93
CNC(=O)[C@@H]1CC[C@@H](n2c(-c3ccc4cnccc4c3)nc3ccc(C(=O)NCc4cccc(C(N)=O)c4)cc32)C1,binding,competition with immobilised ligand,1 µM,100
FC(F)(F)Oc1cccc(-c2cnc3ccc(-c4ccncc4)nn23)c1,cell-free assay,competition with immobilised ligand,5 µM,67
COc1cc(-c2cn(C3CCc4ccccc4N(CC(F)(F)F)C3=O)nn2)ccc1-n1ccc(C)n1 (centres unmarked),cell-free assay,competition with immobilised ligand,1 µM,100
O=C(Nc1c[nH]nc1C(=O)NC1CCNCC1)c1cc(F)cc(F)c1,binding,competition with immobilised ligand,1 µM,83
O=C(Nc1ccc(Oc2ccc(F)cc2)cc1)N1CCc2ncccc2[C@H]1c1ccc(F)cc1,cell-free assay,competition with immobilised ligand,1 µM,63
C[C@H]1CCN(c2nccc(-c3cnn4ncccc34)n2)C1,binding,,1 µM,100
CCOC(=O)c1cc2cc(-c3cc(C(=O)NCc4ccc(C(=O)O)cc4)nn3C)ccc2[nH]1,cell-free assay,competition with immobilised ligand,0.1 µM,100
COc1ccnn2ncc(-c3ccnc(N(C)C)n3)c12,binding,,1 µM,100
